From ChEMBL document CHEMBL1128592, “Phenethylthiazolethiourea (PETT) compounds, a new class of HIV-1 reverse transcriptase inhibitors. 1. Synthesis and basic structure-activity relationship studies of PETT analogs” (J Med Chem, 1995)

Tests used:
[1] = target: Human immunodeficiency virus type 1 reverse transcriptase (Human immunodeficiency virus 1) (UniProt Q72547); test: Concentration which reduced the cytopathic effect of HIV-1 in MT-4 infected cells; format: functional, cell-based
In short: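 MT4 cells at 2 × 10⁵ cells/mL in RPMI 1640 with 10% FCS, penicillin and streptomycin (2 × 10⁴ cells/well). Compounds added from DMSO stocks diluted in medium (final DMSO ≤1%), then HIV-1 IIIB at 10 TCID₅₀/well. After 6 days in CO₂, surviving cells read by XTT. ED₅₀ is the concentration reducing virus cytopathic effect, mean of at least two experiments.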

[2] = target: Human immunodeficiency virus type 1 reverse transcriptase (Human immunodeficiency virus 1, UniProt Q72547); test: Inhibition of HIV-1 reverse transcriptase using rCdG as template and dGTP as substrate
[3] = Concentration which reduced the viability of the uninfected MT-4 cells to 50% compared to untreated control cells; details: MT4

| SMILES | ED50 [1] | IC50 [2] | CD50 [3] |
| --- | --- | --- | --- |
| S=C(NCCc1ccccc1)Nc1ccccn1 | 200 nM | 20 nM | – |
| S=C(NCCc1cccnc1)Nc1nccs1 | 6400 nM | > 10000 nM | 83 µM |
| COc1cccc(CCNC(=S)Nc2nccs2)c1 | 600 nM | 150 nM | 143 µM |
| Fc1ccc(CCNC(=S)Nc2nccs2)cc1 | 3300 nM | 1000 nM | 78 µM |
| FC(F)(F)c1csc(NC(=S)NCCc2ccccc2)n1 | 500 nM | 550 nM | 9 µM |
| CCCOc1cccc(CCNC(=S)Nc2nccs2)c1 | 2200 nM | 200 nM | 75 µM |
| O=C(NCCc1ccccc1)Nc1nccs1 | > 10000 nM | > 10000 nM | 113 µM |
| O=C(O)c1csc(/N=C(\S)NCCc2ccccc2)n1 | > 10000 nM | > 10000 nM | > 325 µM |
| O=[N+]([O-])c1ccccc1CCNC(=S)Nc1nccs1 | 1100 nM | 150 nM | 123 µM |
| COc1ccc(OC)c(CCNC(=S)Nc2nccs2)c1 | 400 nM | 200 nM | 86 µM |
| CCCc1csc(NC(=S)NCCc2ccccc2)n1 | 1600 nM | 350 nM | > 330 µM |
| Cc1ccnc2c1NC(=O)c1cccnc1N2C1CC1 | 150 nM | – | – |
| CN(CCc1ccccc1)/C(S)=N\c1nccs1 | > 10000 nM | > 10000 nM | 29 µM |
| S=C(NCCc1ccccc1)Nc1ccc(Br)cn1 | 50 nM | 15 nM | – |
| CC(C/N=C(\S)Nc1nccs1)c1ccccc1 (centres undefined) | 1200 nM | – | 108 µM |
| CC(Cc1ccccc1)/N=C(\S)Nc1nccs1 (centres undefined) | > 10000 nM | > 10000 nM | 87 µM |
| CC(C)Oc1cccc(CCNC(=S)Nc2nccs2)c1 | 400 nM | 400 nM | 16 µM |
| S=C(NCc1ccccc1)Nc1nccs1 | > 10000 nM | 1200 nM | 120 µM |
| Fc1cccc(F)c1CCNC(=S)Nc1nccs1 | 20 nM | 10 nM | 33 µM |
| Cn1cccc1CC/N=C(\S)Nc1nccs1 | > 10000 nM | 1900 nM | 143 µM |
| COc1cccc(F)c1CCNC(=S)Nc1nccs1 | 300 nM | 10 nM | 51 µM |
| CCc1csc(NC(=S)NCCc2ccccc2)n1 | 700 nM | 600 nM | > 340 µM |
| [N-]=[N+]=Nc1ccccc1CCNC(=S)Nc1nccs1 | – | 30 nM | – |

| SMILES | ED50 [1] | IC50 [2] | CD50 [3] |
| --- | --- | --- | --- |
| S=C(NCCc1ccccc1Cl)Nc1nccs1 | 400 nM | 600 nM | 100 µM |
| Fc1ccccc1CCNC(=S)Nc1nccs1 | 100 nM | 60 nM | 75 µM |
| CC(C)c1csc(NC(=S)NCCc2ccccc2)n1 | 1300 nM | 200 nM | > 330 µM |
| S=C(NCCc1cccc(Oc2ccccc2)c1)Nc1nccs1 | 2800 nM | 1100 nM | 14 µM |
| S=C(NCCc1ccccn1)Nc1nccs1 | 1300 nM | 200 nM | 76 µM |
| Cc1ccc(NC(=S)NCCc2c(F)cccc2F)nc1 | 10 nM | 3 nM | > 325 µM |
| CCOc1cccc(F)c1CCNC(=S)Nc1ccc(C)cn1 | 200 nM | 4.5 nM | 60 µM |
| CCc1csc(NC(=S)NCCc2c(F)cccc2F)n1 | 80 nM | 5.5 nM | > 305 µM |
| N#Cc1csc(NC(=S)NCCc2ccccc2)n1 | 200 nM | 200 nM | – |
| Fc1cccc(F)c1CCNC(=S)Nc1ccc(Br)cn1 | – | 1 nM | – |
| CC(C)=CCN1Cc2cc(Cl)cc3[nH]c(=S)n(c23)C[C@@H]1C | 250 nM | 200 nM | – |
| S=C(NCCc1ccccc1)Nc1ncc(Cl)s1 | 2700 nM | 2400 nM | 15 µM |
| CCCCc1csc(NC(=S)NCCc2ccccc2)n1 | 1300 nM | 2500 nM | 313 µM |
| Fc1cccc(Cl)c1CCNC(=S)Nc1nccs1 | 50 nM | 6 nM | 111 µM |
| S=C(NCCc1ccccc1)Nc1ncccc1Br | > 10000 nM | > 10000 nM | 297 µM |
| COc1ccc(CCNC(=S)Nc2nccs2)cc1 | 5500 nM | 350 nM | 68 µM |
| CC(CNC(=S)Nc1nccs1)c1ccccc1 (centres undefined) | – | 450 nM | – |
| CCOc1cccc(CCNC(=S)Nc2nccs2)c1 | 150 nM | 60 nM | 91 µM |
| CCOc1cccc(F)c1CCNC(=S)Nc1ccc(Br)cn1 | 20 nM | 6 nM | 50 µM |
| S=C(NCCc1ccccc1)Nc1cc[nH]n1 | > 10000 nM | > 10000 nM | 122 µM |
| COc1cccc(OC)c1CCNC(=S)Nc1nccs1 | 90 nM | 90 nM | 37 µM |
| S=C(NCCc1ccco1)Nc1nccs1 | 5200 nM | 650 nM | 89 µM |
| S=C(NCCc1ccccc1)Nc1nc2ccccc2s1 | 1100 nM | 200 nM | – |

| SMILES | ED50 [1] | IC50 [2] | CD50 [3] |
| --- | --- | --- | --- |
| CCc1cc(NCc2nc3c(Cl)ccc(Cl)c3o2)c(O)nc1C [L-697661] | 65 nM | 100 nM | 114 µM |
| S=C(NCCCc1ccccc1)Nc1nccs1 | > 10000 nM | 4500 nM | > 360 µM |
| Cc1ccc(NC(=S)NCCc2ccccn2)nc1 | 300 nM | 50 nM | 73 µM |
| S=C(NCCc1ccccn1)Nc1ccc(Br)cn1 | 20 nM | – | – |
| N#Cc1csc(NC(=S)NCCc2c(F)cccc2F)n1 | 30 nM | 6 nM | 10 µM |
| S=C(NCCc1ccccc1)Nc1cnccn1 | > 10000 nM | 3900 nM | > 390 µM |
| CCCCCCOc1cccc(CC/N=C(\S)Nc2nccs2)c1 | > 10000 nM | > 10000 nM | 8 µM |
| Oc1ccccc1CCNC(=S)Nc1nccs1 | 4000 nM | 1100 nM | 100 µM |
| COc1ccccc1CCNC(=S)Nc1nccs1 | 400 nM | 40 nM | 102 µM |
| CN(/C(S)=N/CCc1ccccc1)c1nccs1 | 10000 nM | 1500 nM | 65 µM |
| S=C(NCCc1ccccc1)Nc1nncs1 | 5300 nM | 1900 nM | – |
| Fc1cccc(F)c1CC/N=C(\S)Nc1ccc(Br)cn1 | 10 nM | – | 67 µM |
| Cc1cn([C@H]2C[C@H](N=[N+]=[N-])[C@@H](CO)O2)c(=O)[nH]c1=O | 7 nM | – | – |
| COc1ccc(Br)cc1CCNC(=S)Nc1nccs1 | 50 nM | 30 nM | 94 µM |
| Fc1cccc(CCNC(=S)Nc2nccs2)c1 | 250 nM | 150 nM | 78 µM |
| CCOC(=O)c1csc(NC(=S)NCCc2ccccc2)n1 | 500 nM | 200 nM | 60 µM |
| [N-]=[N+]=Nc1ccccc1CC/N=C(\S)Nc1nccs1 | 100 nM | – | 92 µM |
| Cc1csc(NC(=S)NCCc2ccccc2)n1 | 400 nM | 100 nM | > 360 µM |
| S=C(NCCc1ccccc1)Nc1nccs1 | 1300 nM | 900 nM | – |
| CCOc1cccc(F)c1CCNC(=S)Nc1nccs1 | 200 nM | 10 nM | 37 µM |
| Cc1ccc(NC(=S)NCCc2ccccc2)nc1 | 150 nM | 30 nM | – |
| S=C(NCCc1ccncc1)Nc1nccs1 | > 10000 nM | > 10000 nM | 113 µM |
| Cc1ccccc1CCNC(=S)Nc1nccs1 | 950 nM | 80 nM | 72 µM |
